Among the data in ChEMBL document CHEMBL1157241, “Search for Hsp90 inhibitors with potential anticancer activity: isolation and SAR studies of radicicol and monocillin I from two plant-associated fungi of the Sonoran desert” (J Nat Prod, 2006) are Activity and IC50 values, retold here.

For one series, the species on record is Mus musculus. Kind of series: Induction of heat shock response in mouse 3T3-Y9/B12 cells at 5 uM by fluorescence technique relative to geldanamycin. The format is functional, cell-based. The essentials:
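3T3-Y9/B12 reporter cells were plated at 20 000 cells/well and attached overnight. Triplicate wells received compound at 5.0 µM, GDA positive control at 5.0 µM, or DMSO vehicle (≤0.1%). After overnight incubation, wells were rinsed and read in PBS by fluorescence (ex 485, em 525 nm). Signal was expressed as percentage of DMSO control, mean ± SD of triplicates, with three independent experiments.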

Series [1] can be described thus: Cytotoxicity against in mouse 3T3-Y9/B12 cells at 10 uM. In kind it is cell-based. The method in brief: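 Mouse 3T3-Y9/B12 heat-shock reporter cells were plated at 20 000 cells/well and left to attach overnight. Compound was added at 10.0 µM in triplicate wells and incubated overnight. Treated wells were then examined by microscope for toxicity, recording whether any living cells remained.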

The species entered for another series is Oryctolagus cuniculus. Nature of the series: Inhibition of Hsp90 in rabbit reticulocyte lysate assessed as inhibition of heat-denatured firefly luciferase renaturation at 10 uM relative to geldanamycin. The essentials:
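Rabbit reticulocyte lysate with an ATP-regenerating system (10 mM phosphocreatine, 1 mM ATP, 17.5 units creatine phosphokinase) was preincubated 20 min with compound in DMSO. Firefly luciferase (100 nM, pH 7.8 tricine buffer) was heat-denatured 8 min at 40 °C, then diluted 10-fold into the lysate and incubated at 28 °C. Luminescence was read in triplicate at 3 min and expressed as % of DMSO control.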

Series [2] relates to MCF7. Nature of the series: Antiproliferative activity against human MCF7 cells by MTT assay. The format is functional, cell-based. The essentials: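 MCF-7 cells were seeded at 2000 cells/well and dosed the next day with serial dilutions in triplicate. GDA was the positive control and DMSO vehicle the negative control. After 3 days at 37 °C under 5% CO2, MTT was added for 3 h in the dark. Medium was replaced with DMSO and absorbance read at 570 nm, minus 650 nm background.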

The test system of series [3] is MCF7. Kind of series: Antiproliferative activity against human MCF7 cells at 1 uM by MTT assay. The format is functional, cell-based. Background: Tetrazolium dyes change colour on reduction, which living cells bring about.

Activity calls are given as the source filed them. The calls are words filed in the database; no cut-off is given here.

As to `C[C@@H]1C[C@H]2O[C@@H]2CCCCC(=O)Cc2c(Cl)c(O)cc(O)c2C(=O)O1` [TETRAHYDRORADICICOL], the result in the series filed under Mus musculus and in the series filed under Oryctolagus cuniculus was Active. The Activity result in series [1] is “Toxic”. The same compound registered an IC50 in the series with MCF7 [2] of 190 nM.

With `C[C@H]1CCCC(=O)CCC/C=C/c2cc(O)cc(O)c2C(=O)O1` [ZEARALENONE], the Activity result in series [1] is “Toxic”. The outcome in the series filed under Oryctolagus cuniculus was Active. In addition, the outcome in the series with MCF7 [3] was inactive.

In the case of `C[C@H]1CCC[C@H](O)CCCCCc2cc(O)cc(O)c2C(=O)O1` [ZERANOL], in series [1], the Activity result was “Toxic”.

In the case of `C[C@@H]1C[C@H]2O[C@@H]2/C=C\C=C\C(=O)Cc2cc(O)cc(O)c2C(=O)O1` [MONOCILLIN I], the result in the series listed under Mus musculus and in the series filed under Oryctolagus cuniculus was Active. Further, in series [1], the Activity entry is “Toxic”. This compound came in with an IC50 in the series on MCF7 [2] of 340 nM.

With `COc1cc(O)c2c(c1Cl)CC(=O)/C=C/C=C\[C@H]1O[C@@H]1C[C@@H](C)OC2=O` [MONOMETHYL RADICICOL], the outcome in the series filed under Mus musculus and in the series listed under Oryctolagus cuniculus was Active. Also, the Activity result in series [1] is reported as “Toxic”. Moreover, the IC50 in the series with MCF7 [2] came out at 900 nM.

Turning to `C[C@@H]1C[C@H](O)CCCCCC(=O)Cc2cc(O)cc(O)c2C(=O)O1` [HEXAHYDROMONOCILLIN I], the Activity entry in series [1] is on record as “Toxic”.

On to `C[C@H]1CCCC(=O)CCCCCc2cc(O)cc(O)c2C(=O)O1` [ZEARALANONE], for which the Activity result in series [1] is reported as “Toxic”.

As to `C[C@@H]1C[C@H]2O[C@@H]2CCCCC(=O)Cc2cc(O)cc(O)c2C(=O)O1` [TETRAHYDROMONOCILLIN I], the outcome in the series filed under Mus musculus and in the series filed under Oryctolagus cuniculus was Active. For the same compound, the Activity entry in series [1] is given as “Toxic”. Moreover, the result with MCF7 [3] was inactive.

Turning to `C[C@@H]1C[C@H](O)CCCCCC(=O)Cc2c(Cl)c(O)cc(O)c2C(=O)O1` [HEXAHYDRORADICICOL], in series [1], the Activity result is on record as “Toxic”.

Consider `C[C@H]1CCC[C@@H](O)CCCCCc2cc(O)cc(O)c2C(=O)O1` (stereo in doubt; 16), for which, in the series filed under Oryctolagus cuniculus, the result was Active. Moreover, in the series on MCF7 [3], the outcome was inactive.

For `COc1cc(OC)c2c(c1Cl)CC(=O)/C=C/C=C\[C@H]1O[C@@H]1C[C@@H](C)OC2=O` [DIMETHYL RADICICOL], the outcome in the series listed under Mus musculus was Active. Besides, in series [1], the Activity result is “Toxic”. For the same compound, the outcome in the series with MCF7 [3] was inactive.

For the compound `C[C@@H]1C[C@H]2O[C@@H]2/C=C\C=C\C(=O)Cc2c(Cl)c(O)cc(O)c2C(=O)O1` [RADICICOL], the result in the series filed under Mus musculus and in the series listed under Oryctolagus cuniculus was Active. The Activity result in series [1] was “Toxic”. Besides, the IC50 in the series with MCF7 [2] was 30 nM.

For the compound `COc1cc2c(c(OC)c1)C(=O)O[C@H](C)C[C@H]1O[C@@H]1/C=C\C=C\C(=O)C2` [DIMETHYL MONOCILLIN I], the Activity result in series [1] is recorded as “Toxic”.

With `C[C@H]1CCC[C@@H](O)CCCCCc2cc(O)cc(O)c2C(=O)O1` (stereo in doubt; 14), the outcome in the series filed under Oryctolagus cuniculus was Active. In addition, the outcome in the series on MCF7 [3] was inactive.

`COc1cc(O)c2c(c1)CC(=O)/C=C/C=C\[C@H]1O[C@@H]1C[C@@H](C)OC2=O` [MONOMETHYL MONOCILLIN I]: the outcome in the series filed under Mus musculus was Active. The Activity result in series [1] is given as “Toxic”. The outcome with MCF7 [3] was inactive.

Usually IC50 stands for the concentration that inhibits the measured activity by half. A low value points to greater potency in that assay.
